Screens deposited in PubChem BioAssay by several laboratories.
Rows were chosen to be rich in hits. Some 2.2% of all compounds tested hit in one or more screens of this group.
Apaf-1 inh: inhibitors of human Apaf-1 apoptosome, primary screen, biochemical, DEVD-Rh110 fluorescence, uHTS; reconstituted apoptosome caspase-3 activity; inhibition, % at 20 µM; 0.71% of 330,000 active; active = inhibition of at least 40% at 20 µM;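 also: plate controls were DMSO wells for no effect and DEVD-CHO caspase inhibitor wells for full effect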
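System – cell-free apoptosome with Apaf-1, procaspase-3 and caspase-9 · Buffer or medium – pH 7.5 Hepes buffer with CHAPS, BSA, DTT · Also added – cytochrome c with DEVD-Rh110 · Times – 30 min compound preincubation, 50 min activation, room temperature · Technique – Rh110 fluorescence intensity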
PAD4 FP inh: human PAD4 inhibitors, primary screen, biochemical, fluorescence polarization, 1536-well format. 0.41% of 330,000 active. recombinant PAD4, RCA probe fluorescence polarization. inhibition, % at 6.36 µM;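 active = percent inhibition above a cutoff equal to the mean of all tested compounds plus 3 SD, cut at about 15% in these data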;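 also: 0% = PAD4 with RCA probe and DMSO and 100% = probe without PAD4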
GSTO1 inh: inhibitors of recombinant GSTO1, primary screen, counter-screen for RBBP9 inhibitor project, biochemical, fluorescence polarization | activity-based probe fluorescence polarization | inhibition, % at 5.96 µM | 1.1% of 300,000 active;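 active = inhibition above the campaign mean inhibition plus 3 SD, cut at about 35% in these data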;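 also: 0% = GSTO1-1 with DMSO and 100% = wells lacking GSTO1-1 enzyme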
Target sequence (P78417 whole entry, looked up): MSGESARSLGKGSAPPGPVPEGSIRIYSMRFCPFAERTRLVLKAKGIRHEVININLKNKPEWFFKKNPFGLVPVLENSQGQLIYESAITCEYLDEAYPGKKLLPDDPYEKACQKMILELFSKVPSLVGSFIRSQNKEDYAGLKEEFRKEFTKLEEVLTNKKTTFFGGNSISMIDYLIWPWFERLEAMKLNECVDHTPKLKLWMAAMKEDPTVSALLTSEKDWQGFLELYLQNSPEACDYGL
UBC13 polyUb: UBC13 polyubiquitin chain formation inhibitors, primary screen, biochemical, TR-FRET, uHTS | inhibition, % at 20 µM | AID 485273, 2010 | 0.47% of 330,000 active | Ubiquitin-conjugating enzyme E2 N (Homo sapiens), P61088; in the data active = inhibition above about 45%, passing the limit was not always enough
Target sequence (P61088 whole entry, looked up): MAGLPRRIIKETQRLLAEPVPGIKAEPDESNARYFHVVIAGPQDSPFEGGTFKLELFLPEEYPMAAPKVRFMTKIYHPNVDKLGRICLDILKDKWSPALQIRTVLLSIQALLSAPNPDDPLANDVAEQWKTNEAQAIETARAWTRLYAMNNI
SUMO HTRF inh: inhibitors of in vitro SUMOylation cascade, primary screen, biochemical, HTRF, uHTS; HTRF SUMOylation assay, SAE1/SAE2 + UBC9; inhibition, % at 35 µM; 0.36% of 290,000 active; AID 2006, 2009; in the data active = inhibition above about 50%, passing the limit was not always enough
Target sequence (P63279 whole entry, looked up): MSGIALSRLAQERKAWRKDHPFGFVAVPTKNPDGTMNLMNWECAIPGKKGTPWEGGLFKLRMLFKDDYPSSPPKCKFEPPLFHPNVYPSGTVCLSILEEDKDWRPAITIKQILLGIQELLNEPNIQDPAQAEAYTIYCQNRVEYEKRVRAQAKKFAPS
Rin1 Abl inh: inhibitors of Rin1-Abl protein binding, primary screen, biochemical, TR-FRET. Tyrosine-protein kinase ABL1 (Homo sapiens) + Ras and Rab interactor 1 (Homo sapiens), …. inhibition, % at 7.35 µM. AID 588664, 2011. 0.4% of 360,000 active; in the data active = inhibition above about 5%, passing the limit was not always enough
PAD4 confirm: human PAD4 inhibitors, confirmation, biochemical, fluorescence polarization | AID 488796, 2010 | inhibition, % at 6.36 µM | shares compounds with PAD4 FP inh | 28% of 1,200 active | recombinant PAD4, RCA probe fluorescence polarization;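 active = mean inhibition across replicates above the hit cutoff set by the earlier primary screen, cut at about 15% in these data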;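 also: inhibitors block active-site labeling by the probe so polarization falls; 0% = PAD4 with probe and DMSO and 100% = probe without PAD4 enzyme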
* = called active by the depositor; x = not tested or not shown.

SMILES	Apaf-1 inh	PAD4 FP inh	GSTO1 inh	UBC13 polyUb	SUMO HTRF inh	Rin1 Abl inh	PAD4 confirm
COc1ccccc1-c1sc2ccccc2c1-c1ccc2c(c1)OCCO2	-7.7	-0.1	x	24.3	x	-1.2	x
CCc1ccc(-c2cc(C)no2)cc1S(=O)(=O)NCc1ccccc1OC	17.2	-5.4	-13.5	3.2	-12.9	-3.2	x
Cc1ccc(N2C(=O)CSC23C(=O)Nc2ccccc23)cc1 (centres undefined)	4.2	16.2*	2.1	-2.7	-21.2	4.2	19.3*
CCOC(=O)NC(=O)/C(C#N)=N\Nc1cccc(Cl)c1	-9.7	3.6	-2.0	-14.2	12.6	-4.1	x
O=C(NC1CCCC1)C(c1ccc(F)cc1)N(Cc1ccc(F)cc1)C(=O)c1ccn[nH]1 (centres undefined)	2.4	2.4	-6.8	-0.5	-1.2	6.0	x
CCNc1ccc(Br)cc(C(=O)/C=C/c2ccc(Cl)cc2)c1=O	0.6	-0.6	7.2	-7.6	18.7	5.2	x
CC(C)N=c1cc2n(-c3ccc(Cl)cc3)c3ccccc3nc-2cc1Nc1ccc(Cl)cc1	68.2*	19.9*	7.4	-74.1	x	1.5	28.2*
Cn1c(=O)c2c(ncn2CC(=O)OCC(=O)NCc2ccc(F)cc2)n(C)c1=O	x	x	x	x	x	1.7	x
Cc1ccc(S(=O)(=O)N2CCCC2=O)c(C)c1N(C)S(C)(=O)=O	-10.4	15.7*	4.8	8.1	-0.3	1.6	4.3
CCOC(=O)c1ccc(NC(=O)CSc2nc(=O)n(CCN3CCOCC3)c3c2CCC3)cc1	10.1	17.1*	0.0	-5.2	x	-0.9	7.8
CCN(CC)CCn1c2c(c(SCC(=O)Nc3nc4ccccc4s3)nc1=O)CCC2	4.7	17.3*	9.9	7.7	x	0.4	13.6
COc1ccccc1N1CCN(C(=O)CCC(=O)N2CCN(c3ccc(F)cc3)CC2)CC1	4.8	23.1*	-1.7	-11.1	-5.8	0.7	8.4
CC(C)c1ccc(CC(=O)N2CCC2(C)C(=O)NS(=O)(=O)c2ccc(Cl)s2)cc1 (centres undefined)	x	x	x	x	x	0.4	x
COc1cccc(-c2nc(-c3ccccc3)[nH]c(=O)c2C#N)c1	10.5	-16.7	-7.2	-5.2	6.5	-4.7	x
CCCCC1=CC2=C(c3ccco3)C(=O)C(C)(OC(=O)c3ccc(OC)cc3)C(=O)C2=CN1CCc1ccccn1 (centres undefined)	7.2	28.3*	6.5	14.4	17.8	-8.1	7.1
Cc1ccc2nc(-c3cccc(Br)c3)c(Cc3cccc(Cl)c3)n2c1	x	x	x	x	x	-2.6	x
CN1CC=C2C(C#N)=C(N)C(C#N)(C#N)[C@H](c3ccoc3)[C@H]2C1	25.3	21.8*	41.4*	-23.5	87.5*	-1.5	-2.3
Fc1ccc(C2CC(c3ccco3)=Nc3ccccc3S2)cc1 (centres undefined)	5.4	15.2*	2.3	7.9	-24.5	1.3	0.8
COc1ccc(C2=Nn3c(nnc3-c3cccnc3)SC2)cc1OC	12.6	22.4*	-1.5	-4.6	28.7	-9.5	6.6
Cc1cc(O)c(C=Nc2ccc(N3CCOCC3)cc2)c(C)c1Cl	3.4	27.9*	3.4	-5.8	9.1	-1.0	1.9
O=C1c2ccc3c4c(ccc(c24)C(=O)N1c1cccc(O)c1)C(=O)N(c1cccc(O)c1)C3=O	20.6	17.6*	33.8	-31.0	-11.7	-6.8	37.6*
Cc1cccc(C)c1NC(=O)CCCN1CC(C)OC(C)C1 (centres undefined)	-0.2	1.4	-0.6	-7.2	14.4	-0.9	x
O=c1c2cc(F)ccc2sn1-c1ccc(F)cc1	4.8	30.2*	x	-7.3	x	1.9	25.4*
CCN(CC(=O)Nc1ccc(NC(C)=O)cc1)C(=O)c1cccc(-n2cccc2)c1	-2.0	3.1	-0.8	-1.0	x	5.3	x
COc1ccc(-n2sc3ccc(F)cc3c2=O)cc1	-4.6	31.3*	x	-15.9	x	0.7	30.1*
SMILES	Apaf-1 inh	PAD4 FP inh	GSTO1 inh	UBC13 polyUb	SUMO HTRF inh	Rin1 Abl inh	PAD4 confirm
O=C(CSc1n[nH]c(-c2ccncc2)n1)Nc1ccccc1Cl	5.0	-5.3	-1.2	1.0	x	-2.5	x
O=Cc1ccc(O)c(O)c1	-11.5	2.7	3.6	8.5	-8.5	-5.9	x
CCc1nnc(N/N=C/c2cccs2)n1N	-0.5	33.8*	17.0	-12.4	28.2	-2.5	-6.0
Cc1cccc(N2C(=O)c3cccc4c(N)ccc(c34)C2=O)c1	-2.1	27.1*	9.5	-213.9	29.8	-54.5	22.2*
Cc1ccc(C)c(N2N=C(C(=O)OCc3nnc(-c4ccccc4Br)o3)CCC2=O)c1	x	x	x	x	x	-1.8	x
CN(C)c1ccc(/C=N/NC(=O)Cn2nnc3ccccc32)cc1	-5.2	14.9*	1.4	10.1	4.4	-3.9	-0.5
CSc1nsc(/C=C/Nc2ccc(O)cc2C)c1C#N	6.9	28.8*	68.7*	-19.9	26.9	3.1	-1.6
Cc1ccc(SCc2cc(=O)n(C)[nH]2)cc1	16.1	23.9*	53.4*	-3.8	12.5	-2.4	-0.5
O=[N+]([O-])c1ccc(C2CC(c3ccccc3)=Nc3ccccc3S2)cc1 (centres undefined)	15.6	22.3*	2.6	2.4	9.5	3.3	3.0
